Experimental data taken from ChEMBL document CHEMBL5346889, “Discovery of 4-oxo-N-phenyl-1,4-dihydroquinoline-3-carboxamide derivatives as novel anti-inflammatory agents for the treatment of acute lung injury and sepsis” (Eur J Med Chem, 2023).
Activity calls are given as the source filed them. The calls are words filed in the database; no cut-off is given here.

What was measured:
[1] = system: Mus musculus; experiment: Protection against LPS-induced C57/BL6 mouse acute lung injury model assessed as reduction in number of neutrophils in BALF at 20 mg/kg via oral gavage preincubated for 30 mins followed by LPS stimulation for 6 hrs; type: functional, organism-based; conditions: time 6.5 hrs
Summary of the method: (§1)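 Mice dosed 20 mg/kg by gavage (dexamethasone 20 mg/kg comparator), intratracheal LPS 5 mg/kg 30 min later, killed at 6 h. Right upper lobe fixed in paraformaldehyde, H&E; lung wet/dry ratio; BALF protein, total cells and neutrophils counted; n = 5 mice per group, mean ± SEM.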

[2] = system: Mus musculus; experiment: Protection against LPS-induced C57/BL6 mouse acute lung injury model assessed as improvement in structural distruption of lung tissue at 20 mg/kg via oral gavage preincubated for 30 mins followed by LPS stimulation for 6 hrs; type: functional, organism-based; conditions: time 6.5 hrs; summary of the method: as §1
[3] = system: Mus musculus; experiment: Protection against LPS-induced C57/BL6 mouse acute lung injury model assessed as reduction in protein concentration in BALF at 20 mg/kg via oral gavage preincubated for 30 mins followed by LPS stimulation for 6 hrs; type: functional, organism-based; conditions: time 6.5 hrs; summary of the method: as §1
[4] = system: Mus musculus; experiment: Protection against LPS-induced C57/BL6 mouse acute lung injury model assessed as reduction in lung wet/dry ratio at 20 mg/kg via oral gavage preincubated for 30 mins followed by LPS stimulation for 6 hrs; type: functional, organism-based; conditions: time 6.5 hrs; summary of the method: as §1
[5] = system: Mus musculus; experiment: Protection against LPS-induced C57/BL6 mouse acute lung injury model assessed as reduction in number of total cells in BALF at 20 mg/kg via oral gavage preincubated for 30 mins followed by LPS stimulation for 6 hrs; type: functional, organism-based; conditions: time 6.5 hrs; summary of the method: as §1
[6] = system: Mus musculus; experiment: Antiinflammatory activity in LPS-induced C57/BL6 mouse acute lung injury model assessed as decrease in TNF-alpha level in serum at 20 mg/kg via oral gavage preincubated for 30 mins followed by LPS stimulation for 6 hrs by ELISA; conditions: time 6.5 hrs
[7] = system: Mus musculus; experiment: Antiinflammatory activity in LPS-induced C57/BL6 mouse acute lung injury model assessed as decrease in TNF-alpha level in BALF at 20 mg/kg via oral gavage preincubated for 30 mins followed by LPS stimulation for 6 hrs by ELISA; conditions: time 6.5 hrs
[8] = system: Mus musculus; experiment: Antiinflammatory activity in LPS-induced C57/BL6 mouse acute lung injury model assessed as decrease in IL-6 level in BALF at 20 mg/kg via oral gavage preincubated for 30 mins followed by LPS stimulation for 6 hrs by ELISA; conditions: time 6.5 hrs
[9] = system: Mus musculus; experiment: Protection against LPS-induced C57/BL6 mouse acute lung injury model assessed as improvement in alveolar wall thickening at 20 mg/kg via oral gavage preincubated for 30 mins followed by LPS stimulation for 6 hrs; type: functional, organism-based; conditions: time 6.5 hrs; summary of the method: as §1
[10] = system: Mus musculus; experiment: Antiinflammatory activity in LPS-induced C57/BL6 mouse acute lung injury model assessed as decrease in TNF-alpha expression level at 20 mg/kg via oral gavage preincubated for 30 mins followed by LPS stimulation for 6 hrs by RT-qPCR method; type: functional, organism-based; conditions: time 6.5 hrs
Summary of the method: (§2)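 Male C57BL/6 mice, six weeks old, n = 8 per group. Dosed 20 mg/kg orally 30 min before intratracheal LPS 5 mg/kg; dexamethasone 20 mg/kg as comparator. Lung tissue collected 6 h after LPS. RNA extracted with TRIzol; IL-6 and TNF-α transcripts by RT-qPCR, normalized to β-actin; n = 5 mice per group, mean ± SEM.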

[11] = system: Mus musculus; experiment: Antiinflammatory activity in LPS-induced C57/BL6 mouse acute lung injury model assessed as reduction in macrophage infiltration at 20 mg/kg via oral gavage preincubated for 30 mins followed by LPS stimulation for 6 hrs by immunohistochemical staining based analysis; type: functional, organism-based; conditions: time 6.5 hrs
Summary of the method: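 Same ALI model: 20 mg/kg oral, intratracheal LPS 5 mg/kg 30 min later, lungs at 6 h. Paraffin sections given citrate (pH 6.5) antigen retrieval, 3% H2O2 and 5% BSA block, anti-F4/80 12 h at 4 °C, HRP secondary, DAB and hematoxylin; F4/80 positivity quantified; n = 5 per group.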

[12] = system: Mus musculus; experiment: Antiinflammatory activity in LPS-induced C57/BL6 mouse acute lung injury model assessed as decrease in IL-6 level in serum at 20 mg/kg via oral gavage preincubated for 30 mins followed by LPS stimulation for 6 hrs by ELISA; conditions: time 6.5 hrs
[13] = system: Mus musculus; experiment: Antiinflammatory activity in LPS-induced C57/BL6 mouse acute lung injury model assessed as decrease in IL-6 expression level at 20 mg/kg via oral gavage preincubated for 30 mins followed by LPS stimulation for 6 hrs by RT-qPCR method; type: functional, organism-based; conditions: time 6.5 hrs; summary of the method: as §2
[14] = system: J774.A1; experiment: Antiinflammatory activity in LPS-induced mouse J774.A1 cells assessed as inhibition of LPS-induced IL-6 release at 10 uM preincubated for 30 mins followed by LPS stimulation for 24 hrs by ELISA method; type: functional; conditions: time 24.5 hrs
Summary of the method: (§3)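 J774A.1 macrophages pretreated 30 min at 10 μM, then challenged with LPS 0.5 μg/mL for 24 h at 37 °C, 5% CO2. Medium IL-6 and TNF-α measured by ELISA, normalized to total lysate protein.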

[15] = system: J774.A1; experiment: Antiinflammatory activity in LPS-induced mouse J774.A1 cells assessed as inhibition of LPS-induced TNF-alpha release at 10 uM preincubated for 30 mins followed by LPS stimulation for 24 hrs by ELISA method; type: functional; conditions: time 24.5 hrs; summary of the method: as §3
[16] = system: J774.A1; experiment: Antiinflammatory activity in LPS-induced mouse J774.A1 cells assessed as inhibition of LPS-induced TNF-alpha release preincubated for 30 mins followed by LPS stimulation for 24 hrs by ELISA method; type: functional, cell-based
Summary of the method: (§4)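 Dose-response in J774A.1 cells: 30 min pretreatment at 10, 5, 2.5 or 1.25 μM, then LPS 0.5 μg/mL for 24 h. IL-6 and TNF-α by ELISA, normalized to lysate protein; IC50 from the dose-response; 3 independent experiments, mean ± SEM.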

[17] = system: J774.A1; experiment: Cytotoxicity against mouse J774.A1 cells assessed as reduction in cell viability at 10 uM incubated for 24 hrs by MTT assay; type: functional, cell-based
Summary of the method: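 J774A.1 macrophages exposed to 10 μM for 24 h; MTT at 5 mg/mL added for 4 h; absorbance read at 490 nm; viability expressed as percent of DMSO control.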

[18] = system: J774.A1; experiment: Antiinflammatory activity in LPS-induced mouse J774.A1 cells assessed as inhibition of LPS-induced IL-6 release preincubated for 30 mins followed by LPS stimulation for 24 hrs by ELISA method; type: functional, cell-based; summary of the method: as §4

Row | SMILES | inhibition [15] | inhibition at 10 µM [14] [%] | inhibition at 10 µM [15] [%] | also measured
1 | C[C@@H]1C[C@H]2[C@@H]3CCC4=CC(=O)C=C[C@]4(C)[C@@]3(F)[C@@H](O)C[C@]2(C)[C@@]1(O)C(=O)CO |  |  |  | Activity [1]: Active; Activity [2]: Active; Activity [3]: Active; Activity [4]: Active; Activity [5]: Active; Activity [6]: Active; Activity [7]: Active; Activity [8]: Active; Activity [9]: Active; Activity [10]: Active; Activity [11]: Active; Activity [12]: Active; Activity [13]: Active
2 | COc1cc2ncnc(Oc3cccc(NC(=O)c4cn(-c5ccc(Br)cc5F)c5ccccc5c4=O)c3)c2cc1OC | inactive |  |  | inhibition [14]: inactive
3 | COc1cc2nccc(Oc3ccc(NC(=O)c4cn(-c5ccc(OC(F)(F)F)cc5)c5ccccc5c4=O)cc3)c2cc1OC |  | 50.5 | 67.6 | 
4 | COc1cc2ncnc(Oc3cccc(NC(=O)c4cn(-c5ccc(F)cc5)c5ccccc5c4=O)c3)c2cc1OC | inactive | 45.4 |  | 
5 | COc1cc2ncnc(Oc3ccc(NC(=O)c4cn(-c5ccc(OC(F)(F)F)cc5)c5ccccc5c4=O)cc3)c2cc1OC |  | 35.9 | 54.9 | 
6 | COc1cc2ncnc(Oc3cccc(NC(=O)c4cn(-c5ccc(Br)cc5)c5ccccc5c4=O)c3)c2cc1OC | inactive | 20.4 |  | 
7 | COc1cc2ncnc(Oc3ccc(NC(=O)c4cn(-c5ccc(F)cc5)c5ccccc5c4=O)cc3)c2cc1OC |  | 57 | 48 | 
8 | COc1cc2ncnc(Oc3ccc(NC(=O)c4cn(-c5ccccc5)c5ccccc5c4=O)cc3)c2cc1OC |  | 38.1 | 30.5 | 
9 | COc1cc2ncnc(Oc3ccc(NC(=O)c4cn(-c5ccc(Br)cc5)c5ccccc5c4=O)cc3)c2cc1OC |  |  | 22.4 | inhibition [14]: inactive
10 | COc1cc2nccc(Oc3cccc(NC(=O)c4cn(-c5ccc(F)c(Cl)c5)c5ccccc5c4=O)c3)c2cc1OC |  | 49.7 | 32.6 | 
11 | COc1cc2nccc(Oc3ccc(NC(=O)c4cn(-c5ccc(F)cc5)c5ccccc5c4=O)cc3)c2cc1OC |  | 77.4 | 83.1 | IC50 [16]: 3460 nM; inhibition ([16]; dose 1.25-10 µM, time 24.5 hrs): Dose-Dependent Effect; Activity [17]: inactive; IC50 [18]: 2330 nM; inhibition ([18]; dose 1.25-10 µM, time 24.5 hrs): Dose-Dependent Effect
12 | COc1cc2ncnc(Oc3cccc(NC(=O)c4cn(-c5ccc(Cl)cc5)c5ccccc5c4=O)c3)c2cc1OC | inactive | 32.3 |  | 
13 | COc1cc2nccc(Oc3ccc(NC(=O)c4cn(-c5ccc(Cl)cc5)c5ccccc5c4=O)cc3)c2cc1OC |  | 32 | 63.5 | 
14 | COc1cc2nccc(Oc3cccc(NC(=O)c4cn(-c5ccc(F)cc5)c5ccccc5c4=O)c3)c2cc1OC | inactive | 51.3 |  | 
15 | COc1cc2ncnc(Oc3ccc(NC(=O)c4cn(-c5ccc(Br)cc5F)c5ccccc5c4=O)cc3)c2cc1OC | inactive | 13.3 |  | 
16 | COc1cc2nccc(Oc3cccc(NC(=O)c4cn(-c5ccc(Br)cc5)c5ccccc5c4=O)c3)c2cc1OC | inactive | 37.1 |  | 
17 | COc1cc2nccc(Oc3cccc(NC(=O)c4cn(-c5ccc(OC(F)(F)F)cc5)c5ccccc5c4=O)c3)c2cc1OC |  | 66.4 | 33.3 | 
18 | COc1cc2nccc(Oc3cccc(NC(=O)c4cn(-c5ccc(Cl)cc5)c5ccccc5c4=O)c3)c2cc1OC | inactive | 60.2 |  | 
19 | COc1cc2ncnc(Oc3ccc(NC(=O)c4cn(-c5ccc(Cl)cc5)c5ccccc5c4=O)cc3)c2cc1OC | inactive | 30.5 |  | 
20 | COc1cc2ncnc(Oc3ccc(NC(=O)c4cn(-c5ccc(F)c(Cl)c5)c5ccccc5c4=O)cc3)c2cc1OC |  | 39.6 | 48 | 
21 | COc1cc2nccc(Oc3cccc(NC(=O)c4cn(-c5ccc(Br)cc5F)c5ccccc5c4=O)c3)c2cc1OC | inactive | 52.9 |  | 
22 | COc1cc2nccc(Oc3cccc(NC(=O)c4cn(-c5ccccc5)c5ccccc5c4=O)c3)c2cc1OC | inactive | 44.8 |  | 
23 | COc1cc2ncnc(Oc3cccc(NC(=O)c4cn(-c5ccc(F)c(Cl)c5)c5ccccc5c4=O)c3)c2cc1OC |  | 33.9 | 36 | 
24 | COc1cc2ncnc(Oc3cccc(NC(=O)c4cn(-c5ccccc5)c5ccccc5c4=O)c3)c2cc1OC | inactive | 42.4 |  | 
25 | COc1cc2nccc(Oc3ccc(NC(=O)c4cn(-c5ccc(F)c(Cl)c5)c5ccccc5c4=O)cc3)c2cc1OC |  | 62.2 | 67.7 | 
26 | COc1cc2nccc(Oc3ccc(NC(=O)c4cn(-c5ccc(Br)cc5F)c5ccccc5c4=O)cc3)c2cc1OC | inactive | 26.7 |  | 
27 | COc1cc2nccc(Oc3ccc(NC(=O)c4cn(-c5ccc(Br)cc5)c5ccccc5c4=O)cc3)c2cc1OC |  | 41.7 | 71.7 | 
28 | COc1cc2ncnc(Oc3cccc(NC(=O)c4cn(-c5ccc(OC(F)(F)F)cc5)c5ccccc5c4=O)c3)c2cc1OC |  | 10.4 | 7.66 | 
